Antiemetic activity, Gastric emptying and ED50 data for 18 molecules are collected here from ChEMBL document CHEMBL1131514, “A novel series of 6-methoxy-1H-benzotriazole-5-carboxamide derivatives with dual antiemetic and gastroprokinetic activities” (1998).

Each structure is given as a SMILES string. Bounds are passed on as bounds.

The test system of assay [1] is Canis familiaris. The assay can be described thus: Antiemetic activity was evaluated in vivo by the suppression of apomorphine-induced emesis in dogs at oral dose of 1.0 mg/kg. It counts as functional, Canis lupus familiaris.
Assay [2] has as its system Rattus norvegicus. The assay can be described thus: Compound was tested for its effect on the gastric emptying rate of phenol red semisolid meal through the stomach at oral dose of 3.0 mg/kg in rats. It counts as functional. Put shortly: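 Rats dosed orally at 3.0 mg/kg, with a 0.5% tragacanth control group. Gastric emptying of a phenol red semisolid meal was measured and expressed as percentage enhancement relative to the control group mean. Significance was tested against control.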

The test system of assay [3] is Canis familiaris. The assay can be described thus: Tested in vivo for effective dose required for suppression of apomorphine-induced emesis in dog […]. The format is functional. Particulars: Canis lupus familiaris.

Turning to `CCN1CCCCC(NC(=O)c2cc3nnn(C(C)C)c3cc2OC)C1` (stereo unspecified), the Antiemetic activity in assay [1] is on record as 94%. Also, the Gastric emptying in assay [2] is 16%.
The like results for `CCN1CCCCC(NC(=O)c2cc3nnn(CC4CC4)c3cc2OC)C1` (stereo unspecified) were, in that order, 74% and 34%.
In the case of `COc1cc2[nH]nnc2cc1C(=O)NC1CCCCN(C(C)C)C1` (stereo unspecified), in assay [1], the Antiemetic activity is listed as 15%. This molecule also had a Gastric emptying in assay [2] of 31%.
`COc1cc2[nH]nnc2cc1C(=O)NC1CCCCN(C)C1` (stereo unspecified) returned an Antiemetic activity in assay [1] of 46%. For the same molecule, the Gastric emptying in assay [2] amounted to 20%.
In general, ED50 refers to the midpoint of the dose-response relation. Higher therefore signals weaker potency. Take `CCN1CCCCCC(NC(=O)c2cc3[nH]nnc3cc2OC)C1` (stereo unspecified): the Antiemetic activity in assay [1] was 100%. In assay [2], the Gastric emptying was 21%. The ED50 in assay [3] amounted to 0.19 mg/kg.
As for `CCCn1nnc2cc(C(=O)NC3CCCCN(CC)C3)c(OC)cc21` (stereo unspecified), the Antiemetic activity in assay [1] is given as 89%. The molecule also registered a Gastric emptying in assay [2] of 29%.
The like results for `CCOc1cc2[nH]nnc2cc1C(=O)NC1CCCCN(CC)C1` (stereo unspecified) were, in that order, 15% and 18%.
The like results for `CCN1CCCCC(NC(=O)c2cc3nnn(CC)c3cc2OC)C1` (stereo unspecified) were, in that order, 89% and 31%.
In turn, `CCN1CCCCC(NC(=O)c2ccc3[nH]nnc3c2OC)C1` (stereo unspecified) showed an Antiemetic activity in assay [1] of 50%. The same molecule showed a Gastric emptying in assay [2] of 11%.
In the same order, the values of `CCN1CCCCC(NC(=O)c2cc3nnn(C)c3cc2OC)C1` (stereo unspecified) are 77% and 49%.
In the same order, the values of `CCN1CCCCCCCC(NC(=O)c2cc3[nH]nnc3cc2OC)C1` (stereo unspecified) are 22% and 31%.
In assay [1], `CCN1CCCCCCC(NC(=O)c2cc3[nH]nnc3cc2OC)C1` (stereo unspecified) yielded an Antiemetic activity of 100%. For the same molecule, in assay [2], the Gastric emptying amounted to 46%. The same molecule yielded a median effective dose (ED50) in assay [3] of 0.1 mg/kg.
The like results for `CCN1CCCCC(NC(=O)c2cc3[nH]nnc3cc2OC)C1` (stereo unspecified) were, in that order, 100%, 28% and 0.08 mg/kg.
`CCN1CCCC(NC(=O)c2cc3[nH]nnc3cc2OC)C1` (stereo unspecified) showed an Antiemetic activity in assay [1] of 31%.
For `CCCN1CCCCC(NC(=O)c2cc3[nH]nnc3cc2OC)C1` (stereo unspecified), the Antiemetic activity in assay [1] worked out at 63%. In assay [2], the Gastric emptying was found to be 17%.
Consider `O=c1[nH]c2ccccc2n1CCCN1CCC(n2c(=O)[nH]c3cc(Cl)ccc32)CC1` [DOMPERIDONE], for which the Antiemetic activity in assay [1] is listed as 100%. The Gastric emptying in assay [2] amounted to 0%. This molecule also registered a 50% effective dose (ED50) in assay [3] of 0.02 mg/kg.
In the same order, the values of `CCN(CC)CCNC(=O)c1cc(Cl)c(N)cc1OC` [METOCLOPRAMIDE] are 86%, 39% and 0.45 mg/kg.
As to `CCOc1cc(N)c(Cl)cc1C(=O)NCC1CN(Cc2ccc(F)cc2)CCO1` (stereo unspecified) [MOSAPRIDE], in assay [1], the Antiemetic activity came out at 8%. Besides, in assay [2], the Gastric emptying is 70%. The 50% effective dose (ED50) in assay [3] was greater than 10 mg/kg.
